Experimental data taken from publication PMC6467801 (Journal of medicinal chemistry, 2018).

Legend:
full length SHP2 = molecular target: T1, full length SHP2 (Homo sapiens, UniProt Q06124); assay: In vitro phosphatase activity assay, phospho-peptide substrate, Malachite Green; assay type: biochemical; details: for inhibition of SHP2 phosphatase activity (qualitative): phospho-peptide substrate
T1 sequence (Q06124 1-593): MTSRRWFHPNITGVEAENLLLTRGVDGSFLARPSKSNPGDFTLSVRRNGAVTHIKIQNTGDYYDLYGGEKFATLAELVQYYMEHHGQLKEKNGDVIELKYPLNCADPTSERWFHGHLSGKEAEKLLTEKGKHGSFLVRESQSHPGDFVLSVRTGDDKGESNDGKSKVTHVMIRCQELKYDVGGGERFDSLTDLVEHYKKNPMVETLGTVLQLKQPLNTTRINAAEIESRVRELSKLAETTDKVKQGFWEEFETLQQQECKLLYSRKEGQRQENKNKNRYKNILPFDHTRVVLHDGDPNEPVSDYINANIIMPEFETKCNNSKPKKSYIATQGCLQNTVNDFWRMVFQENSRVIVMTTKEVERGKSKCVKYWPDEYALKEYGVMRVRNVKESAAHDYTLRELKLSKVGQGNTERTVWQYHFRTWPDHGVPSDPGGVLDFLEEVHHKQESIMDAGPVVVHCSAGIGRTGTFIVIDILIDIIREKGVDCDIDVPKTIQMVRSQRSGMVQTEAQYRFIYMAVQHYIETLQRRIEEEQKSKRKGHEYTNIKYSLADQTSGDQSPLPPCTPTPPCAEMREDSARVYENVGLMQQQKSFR
In short: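 Purified full-length SHP2 (0.1 μg) was preincubated with test compound for 30 min at room temperature in 25 mM Tris-HCl pH 7.4, 50 mM NaCl, 5 mM DTT, 2.5 mM EDTA. Phospho-peptide (also an N-SH2 activator) was added to 50 µM final and incubated 30 °C, 30 min. Freed phosphate was read by Malachite Green at OD620. Lineweaver-Burk used 0, 10, 20 μM; mean ± SD, three experiments.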

full length SHP1 = full length SHP1 (Homo sapiens, UniProt P29350); assay: In vitro phosphatase activity assay, phospho-peptide substrate, Malachite Green; assay type: biochemical; details: data not shown
cells = assay: Acute toxicity in cells; assay type: cell-based
[1] = tested on: SHP2 (full length WT, E76K, PTP domain); assay: Phosphatase assay with pNPP as the substrate; assay type: biochemical; details: 1 at 10 μM; any form of SHP2 protein
In short: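 SHP2 enzyme (0.1 μg; full-length WT, E76K or PTP domain) was incubated with test compound for 15 min at 37 °C in 25 mM Tris-HCl pH 7.4, 50 mM NaCl, 5 mM DTT, 2.5 mM EDTA. pNPP was added to 0.9 mg/ml final and incubated a further 15 min at 37 °C. Read-out was OD405. Three independent experiments.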

[2] = molecular target: T2, full length WT SHP2 GST-fusion protein (Homo sapiens, UniProt Q06124); assay: Fluorescence titration; assay type: binding; details: SHP2 3.0 µM, dose-dependent
T2 sequence (Q06124 1-593): T1 sequence (Q06124 1-593)
In short: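 GST-fusion full-length WT SHP2 was held at 3.0 μM in 20 mM Tris-HCl, pH 7.5, and titrated with rising test compound. Excitation was 295 nm and emission was read 360–500 nm. Inhibitor-alone fluorescence was subtracted. Relative intensity was plotted against log molar concentration. Three independent experiments; mean ± SD of triplicates from one representative run.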

His-tagged SHP2 = molecular target: T3, His-tagged SHP2 (Homo sapiens, UniProt Q06124); assay: Thermal shift assay; assay type: binding; details: 5, 10, 60 µM
T3 sequence (Q06124 1-593): T1 sequence (Q06124 1-593)
In short: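 His-tagged SHP2 (1 µg) in 50 mM Tris-HCl pH 8.0, 500 mM NaCl, 50 mM imidazole was mixed with 5x Sypro Orange stock, 20 µl reaction. Test compound in DMSO was added to 5, 10 or 60 µM final; 1% DMSO served as control. Samples were heated 22–95 °C in 1 °C steps every 50 sec, and Tm was taken from melting curves. Mean ± SD of three independent experiments.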

Ba/F3 cells [3] = assay: IL-3 dependent cell proliferation; assay type: cell-based, murine; details: IL-3 1.0 ng/mL, 48 hours
In short: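 Cell numbers were read 48 hours after treatment with the One Solution Cell Proliferation Assay kit. Three experiments; mean ± SD of triplicates from one representative experiment.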

Ba/F3 cells [4] = assay: IL-3-induced signaling, immunoblotting of p-Erk, p-Akt, p-Jak2, p-Stat5; assay type: cell-based, murine; details: 4 hours pretreatment, IL-3 2.0 ng/mL, dose-dependent
In short: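 Ba/F3 cells were starved overnight in serum- and cytokine-free RPMI1640, given test compound for 4 h, then stimulated with IL-3 2 ng/mL. Stimulation was 10 min for the dose series, or a time course at 20 µM. Cells were lysed in RIPA with NaF, Na3VO4 and protease inhibitors. 50 μg protein per lane went through SDS-PAGE and phospho-antibody immunoblotting with ECL. Blots were reprobed for total proteins. Three independent experiments.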

[5] = tested on: mouse embryonic fibroblasts (WT, PTPN11 knockout, PTPN11 E76K/+); assay: MEF proliferation; assay type: cell-based; details: 6 μM
In short: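 Ptpn11 fl/fl and +/+ MEFs were infected with adeno-Cre, then treated with test compound at 6 μM or DMSO. Growth was measured at 24, 48 and 72 h with the One Solution Cell Proliferation kit, and SHP2 loss was confirmed by immunoblot. Ptpn11 E76K/+ and +/+ MEFs at 6 μM were counted with the same kit. Three experiments; mean ± SD of triplicates from one representative.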

H661 cells (PTPN11 N58S) = assay: Lung cancer cell proliferation; assay type: cell-based, human; details: 48 hours, dose-dependent; more sensitive than H596
In short: (§1)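 Human lung cancer H661 (PTPN11 N58S/+) and H596 (WT PTPN11) cells were exposed to graded test compound for 48 hours, with DMSO controls. Cell number was measured by One Solution Cell Proliferation Assay kit. Three experiments; mean ± SD of triplicates from one representative experiment.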

H596 cells (WT PTPN11) = assay: Lung cancer cell proliferation; assay type: cell-based, human; details: 48 hours, dose-dependent
In short: as §1

H661 cells = assay: Cell cycle analysis, propidium iodide staining and FACS; assay type: cell-based, human; details: 10 and 20 μM, 24 hours
In short: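 H661 cells (PTPN11 N58S/+) were treated with test compound at 0, 10 or 20 μM, stained with propidium iodide and analysed by FACS. Profiles are representative of three independent experiments.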

[6] = tested on: myeloid progenitors from PTPN11 E76K/+ mice; assay: Colony-forming unit assay, mouse bone marrow cells; assay type: cell-based; details: GM-CSF 1.0 ng/mL, 7 days, vs WT control cells
In short: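 Bone marrow from Ptpn11E76K/+/Mx1-Cre+ and Ptpn11+/+/Mx1-Cre+ mice was plated at 2×10^4 cells/mL in 0.9% methylcellulose IMDM (30% FBS, glutamine, β-mercaptoethanol, GM-CSF 1.0 ng/mL) with graded test compound or DMSO. Cultures ran 7 days at 37 °C in 5% CO2. Myeloid colonies (CFU-GM, CFU-M) were counted and normalized to WT DMSO colonies. Mean ± SD of three independent experiments.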

[7] = tested on: myeloid blasts from JMML patients with the PTPN11 E76K/+ mutation; assay: Colony-forming unit assay, JMML patient cells; assay type: cell-based, human; details: GM-CSF 1.0 ng/mL, 14 days

Sequence of full length SHP1 (P29350 whole entry): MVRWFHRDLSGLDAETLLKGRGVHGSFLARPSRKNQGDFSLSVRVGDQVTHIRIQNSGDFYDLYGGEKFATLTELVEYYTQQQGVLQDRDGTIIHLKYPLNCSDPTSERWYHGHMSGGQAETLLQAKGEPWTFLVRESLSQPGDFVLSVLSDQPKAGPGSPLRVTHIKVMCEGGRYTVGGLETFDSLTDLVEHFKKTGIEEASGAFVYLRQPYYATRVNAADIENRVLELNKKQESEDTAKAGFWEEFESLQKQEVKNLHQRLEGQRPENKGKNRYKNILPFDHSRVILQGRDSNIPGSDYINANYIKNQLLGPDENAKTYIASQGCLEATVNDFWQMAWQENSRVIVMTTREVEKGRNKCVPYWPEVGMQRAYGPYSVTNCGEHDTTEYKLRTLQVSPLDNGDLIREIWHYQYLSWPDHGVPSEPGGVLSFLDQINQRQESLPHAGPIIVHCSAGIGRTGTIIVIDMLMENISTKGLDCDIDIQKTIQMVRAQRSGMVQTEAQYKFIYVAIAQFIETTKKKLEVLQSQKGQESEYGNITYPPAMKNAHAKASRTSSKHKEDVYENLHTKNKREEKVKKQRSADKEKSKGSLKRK

Question: Which results are given for `CCOc1cc(O)c(C(=O)/C=C/c2ccc(Cl)cc2Cl)cc1CN1CCNCC1C` (stereo not drawn) [LY5]?
Answer: inhibition of SHP2 phosphatase activity (qualitative) (full length SHP2): good effects on SHP2; inhibition of SHP1 relative to SHP2 (qualitative) (full length SHP1): inhibited the SHP1 phosphatase to a similar extent

Question: With `CCOc1cc(O)c(C(=O)/C=C/c2ccc(Cl)cc2Cl)cc1CN1C[C@@H](O)C[C@@H]1C(C)=O` [LY7] as the molecule, how does the toxicity in cells (cells) read?
Answer: acute toxicity in cells

Question: For `CCOc1cc(O)c(C(=O)/C=C/c2ccc(Cl)cc2Cl)cc1CN1CCCCC1` [LY1], which toxicity in cells (cells) is on record?
Answer: acute toxicity in cells

Question: For `CCOc1cc(O)c(C(=O)/C=C/c2ccc(Cl)cc2Cl)cc1CN1CCC=C(n2c(=O)[nH]c3ccccc32)C1` [compound 1, (E)-1-(1-(5-(3-(2,4-dichlorophenyl)acryloyl)-2-ethoxy-4-hydroxybenzyl)-1,2,5,6-tetrahydropyridin-3-yl)-1H-benzo[d]imidazol-2(3H)-one], which “type of inhibition (Lineweaver-Burk plot)” value (full length SHP2; 0, 10, 20 μM, Vmax decreased, Km increased) is on record?
Answer: mixed type inhibitor

Question: What about the “inhibitory function in presence of Triton X-100” value (full length SHP2; 0.001% Triton X-100 in assay buffer) of the same molecule?
Answer: not decreased

Question: What about the “inhibition of SHP2 in presence of Triton X-100” value (full length SHP2; 0.01% Triton X-100) of the same molecule?
Answer: diminished

Question: What about the “inhibition of SHP2 phosphatase activity (qualitative)” value (full length SHP2) of the same molecule?
Answer: most active compound among the remaining compounds

Question: And the “1/SHP2 binding after extensive washing of enzyme-inhibitor complex” value (full length SHP2; washing)?
Answer: stable

Question: And the “effect on capability of SHP2 to dephosphorylate pNPP” value [1]?
Answer: did not affect

Question: What about the “quenching of SHP2 fluorescence” value [2] of the same molecule?
Answer: strong quenching

Question: What about the “shift in melting temperature (Tm)” value (His-tagged SHP2) of the same molecule?
Answer: dose-dependent right shifts

Question: And the cell growth (Ba/F3 cells [3])?
Answer: significantly suppressed cell growth

Question: And the “IL-3-induced activation (phosphorylation) of Erk, Akt, Jak2, Stat5” value (Ba/F3 cells [4])?
Answer: inhibited

Question: And the “cell growth of PTPN11 E76K/+ MEFs” value [5]?
Answer: significantly decreased cell growth

Question: And the “proliferation of WT MEFs” value ([5]; 24, 48, 72 hours)?
Answer: markedly decreased

Question: What about the “proliferation of PTPN11-depleted MEFs” value ([5]; PTPN11 knockout) of the same molecule?
Answer: did not show a significant effect

Question: What about the “proliferation of H661 cells” value (H661 cells (PTPN11 N58S)) of the same molecule?
Answer: inhibited proliferation

Question: And the “proliferation of H596 cells” value (H596 cells (WT PTPN11))?
Answer: inhibited proliferation

Question: What about the cell cycle change (H661 cells) of the same molecule?
Answer: pronounced G2/M arrest

Question: And the “inhibition of colony-forming capability of SHP2 E76K-expressing progenitors” value [6]?
Answer: much more sensitive than control cells

Question: What about the “colony formation of JMML myeloid blasts” value [7] of the same molecule?
Answer: exquisitely sensitive

Question: Which results are given for `CCOc1cc(O)c(C(=O)/C=C/c2ccc(Cl)cc2Cl)cc1CN(CC)CC` [LY3]?
Answer: inhibition of SHP2 phosphatase activity (qualitative) (full length SHP2): good effects on SHP2; inhibition of SHP1 relative to SHP2 (qualitative) (full length SHP1): inhibited the SHP1 phosphatase to a similar extent
